These results are taken from paper PMC4126877 (Molecular cancer therapeutics, 2014).

Where “and” joins values, the source holds several entries; their conditions need not be identical. Equal values may be shown once. Read-outs that look alike come from different tables or passages of the source. Where only a bound is given, the exact number is not on record here.

For one data set, the system named is Chk2. The settings on record: cited from earlier work.
The target in a further data set is T1, recombinant human TDP2 (Homo sapiens, UniProt O95551).
T1 sequence (O95551 1-362): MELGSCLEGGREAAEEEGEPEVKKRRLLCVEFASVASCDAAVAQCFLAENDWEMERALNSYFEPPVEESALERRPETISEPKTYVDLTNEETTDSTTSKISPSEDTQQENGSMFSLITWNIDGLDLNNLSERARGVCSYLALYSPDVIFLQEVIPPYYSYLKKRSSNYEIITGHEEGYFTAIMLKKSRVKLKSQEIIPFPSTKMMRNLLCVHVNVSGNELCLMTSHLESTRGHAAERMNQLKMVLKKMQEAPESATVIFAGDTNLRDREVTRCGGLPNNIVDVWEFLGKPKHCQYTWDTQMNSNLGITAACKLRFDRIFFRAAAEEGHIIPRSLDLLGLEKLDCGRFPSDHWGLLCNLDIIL
The experiment in a line: Recombinant TDP2 counter-screening assay. The settings on record: for activity against TDP2 (in words): tested up to 111 µM. The format is biochemical. The procedure, abridged:
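Counter-screen: 1 nM α32P-cordycepin-3′-labeled 18-mer single-stranded oligonucleotide incubated with 25 pM recombinant human TDP2, ± inhibitor, 15 min, room temperature. Reactions terminated and processed as the TDP1 gel assays: gel run, PhosphorImager exposure, densitometry.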

For the next data set, the target named is recombinant TDP1 (Homo sapiens, UniProt Q9NUW8). The experiment in a line: Recombinant TDP1 gel-based assay. The format is biochemical. In outline:
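Gel-based cleavage assay: 1 nM 5′-[32P]-labeled single-stranded oligonucleotide with a 3′-phosphotyrosine (N14Y) incubated with 10 pM recombinant TDP1, ± inhibitor, 15 min, room temperature. Parallel reactions in HTS buffer: 1X PBS pH 7.4, 80 mM KCl, 0.01% Tween-20. Gels dried, PhosphorImager-scanned, quantified by densitometry.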

Data set [1] deals with endogenous human TDP1 from whole cell extracts (DT40 hTDP1) (Homo sapiens, UniProt Q9NUW8). The experiment in a line: Whole cell extract. The format is biochemical.
Chain of endogenous human TDP1 from whole cell extracts (DT40 hTDP1) (Q9NUW8 whole entry): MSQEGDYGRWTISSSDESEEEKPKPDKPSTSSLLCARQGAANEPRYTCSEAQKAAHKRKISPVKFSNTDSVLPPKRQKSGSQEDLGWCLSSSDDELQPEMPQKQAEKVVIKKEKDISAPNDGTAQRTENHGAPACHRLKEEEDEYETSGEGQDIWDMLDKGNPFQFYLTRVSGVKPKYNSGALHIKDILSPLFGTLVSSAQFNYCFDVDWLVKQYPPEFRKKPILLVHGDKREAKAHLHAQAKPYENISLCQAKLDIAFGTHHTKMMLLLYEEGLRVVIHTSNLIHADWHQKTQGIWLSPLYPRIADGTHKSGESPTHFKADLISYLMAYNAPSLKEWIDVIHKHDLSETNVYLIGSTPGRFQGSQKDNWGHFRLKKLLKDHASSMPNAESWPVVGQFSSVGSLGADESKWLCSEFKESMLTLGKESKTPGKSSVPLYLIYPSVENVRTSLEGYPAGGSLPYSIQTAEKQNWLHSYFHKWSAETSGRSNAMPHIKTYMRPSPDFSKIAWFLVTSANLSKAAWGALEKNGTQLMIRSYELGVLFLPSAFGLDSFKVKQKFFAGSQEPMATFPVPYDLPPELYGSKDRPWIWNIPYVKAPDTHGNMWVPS
Another data set has as its system DT40 hTDP1 cells. The format is cell-based. The settings on record: 72 h.
[2] abbreviates: read-out: IC50 TDP1 REC, recombinant TDP1, WCE buffer.

One may read the IC50 as the midpoint of a concentration-inhibition curve.

Chain of recombinant TDP1 (Q9NUW8 whole entry): as above

Take `CN[C@@H]1C[C@H]2O[C@@](C)([C@@H]1OC)n1c3ccccc3c3c4c(c5c6ccccc6n2c5c31)C(=O)N[C@H]4O` [7-hydroxystaurosporine (UCN-01), 7-hydroxystaurosporine]: in the data set on Chk2, the “inhibition of Chk2 purified from cell extract by immunoprecipitation” value is recorded as “found to inhibit” and the “inhibition of recombinant Chk2 enzyme” value was “ineffective”.

As for `O=C(O)c1ccc(-c2ccc(C=C3NC(=O)N(Cc4ccccc4F)C3=O)o2)cc1` [JLT048, 4-(5-[{[1-(2-fluorobenzyl)-2,5-dioxo-4-imidazolidinylidene]methyl]}-2furyl)benzoic acid], at recombinant human TDP2, the IC50 was found to be 32 ± 10 µM and the “activity against TDP2 (in words)” value is “also inhibited TDP2, albeit with higher IC50 values”. Besides, at recombinant TDP1, the IC50 stood at 7.7 ± 1.8 µM and the “inhibition of REC-TDP1 (in words)” value was “inhibited REC-TDP1 at low micromolar concentrations”. The IC50 in data set [1] (IC50 TDP1 WCE, WCE buffer) is 115 µM and 148 µM. In addition, in the data set with DT40 hTDP1 cells, the cytotoxicity result is listed as “did not exhibit any cytotoxicity” and the “synergistic effect in combination with CPT” value is given as “no synergistic effect”.

`Cc1ccc(Nc2nn3c(=O)c4ccccc4nc3s2)cc1C` [NCGC00183674]: at recombinant human TDP2, the “selectivity for TDP1 versus TDP2” value is on record as “higher selectivity for TDP1”. The IC50 at recombinant human TDP2 (read-out: IC50 TDP2 REC, recombinant TDP2) is > 111 µM; at recombinant TDP1 (setting [2]), 12.1 ± 1.7 µM; in data set [1] (read-out: IC50 TDP1 WCE, WCE buffer) it was 51 µM and 59 µM. Moreover, on recombinant human TDP2, the “activity against TDP2 (in words)” value is reported as “only marginal activity against TDP2 at 111 µM”. Further, the “inhibition of REC-TDP1 (in words)” value on recombinant TDP1 is “inhibited REC-TDP1 at low micromolar concentrations”. Moreover, in the data set with DT40 hTDP1 cells, the cytotoxicity entry was “did not exhibit any cytotoxicity”. Further, the “synergistic effect in combination with CPT” value with DT40 hTDP1 cells is “no synergistic effect”.

As to `O=c1c2ccccc2nc2sc(Nc3ccc4c(c3)CCC4)nn12` [NCGC00183964], the “reduction in potency, WCE buffer vs HTS buffer” value at recombinant TDP1 (REC-TDP1) is given as 25 fold. Besides, at recombinant TDP1 (setting [2]), the IC50 stood at 81 µM.
